Experimental data from ChEMBL document CHEMBL4819117, “Probing cytochrome P450 (CYP) bioactivation with chloromethylindoline bioprecursors derived from the duocarmycin family of compounds” (Bioorg Med Chem, 2021).

Experiments:
EJ [1] = test: Antiproliferative activity against human EJ138 cells deficit in CYPs assessed as inhibition of cell growth after 96 hrs by MTT assay; format: functional, cell-based
In short: (§1)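 Cells kept as monolayers at 37 °C in 5% CO2: EJ-138 and RT112 in RPMI 1640 with 10% FBS, sodium pyruvate and 2 mM L-glutamine; CHO and CHO-1A1 in DMEM. Compounds were taken from DMSO stocks into medium over 0.001–100 μM, with final DMSO ≤0.1%. Exposure lasted 96 h, then MTT read-out. IC50 values are mean ± SD of at least three independent assays.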

RT-112 = test: Antiproliferative activity against human RT112 cells proficient in CYP1A1 assessed as inhibition of cell growth after 96 hrs by MTT assay; format: functional, cell-based; details: RT-112, 96 h; in short: as §1
CHO [2] = test: Antiproliferative activity against wild type chinese hamster CHO cells deficit in CYPs assessed as inhibition of cell growth after 96 hrs by MTT assay; format: functional, cell-based; details: Cricetulus griseus; in short: as §1
CHO [3] = test: Antiproliferative activity against chinese hamster CHO cells transfected with CYP1A1 assessed as inhibition of cell growth after 96 hrs by MTT assay; format: functional, cell-based; details: Cricetulus griseus; in short: as §1
EJ [4] = test: Antiproliferative activity against human EJ138 cells assessed as inhibition of cell growth preincubated for 1 hr with CYP null bactosomes measured after 96 hrs by MTT assay; format: functional, cell-based
In short: (§2)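 Compound (50 μM) incubated 1 h at 37 °C with 20 pmol CYP bactosomes (CYP null, 1A1, 1A2, 1B1 or 3A4) in 2 mM NADPH, 1 mM MgCl₂, Tris-HCl pH 7.4. Metabolites were extracted with acetonitrile, centrifuged, and the supernatant dried and taken up in DMSO. EJ138 cells were exposed 96 h and growth read by MTT assay.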

EJ [5] = test: Antiproliferative activity against human EJ138 cells assessed as inhibition of cell growth preincubated for 1 hr with human CYP1A1 expressing bactosomes measured after 96 hrs by MTT assay; format: functional, cell-based; in short: as §2
EJ [6] = test: Antiproliferative activity against human EJ138 cells assessed as inhibition of cell growth preincubated for 1 hr with human CYP1A2 expressing bactosomes measured after 96 hrs by MTT assay; format: functional, cell-based; in short: as §2
EJ [7] = test: Antiproliferative activity against human EJ138 cells assessed as inhibition of cell growth preincubated for 1 hr with human CYP1B1 expressing bactosomes measured after 96 hrs by MTT assay; format: functional, cell-based; in short: as §2
EJ [8] = test: Antiproliferative activity against human EJ138 cells assessed as inhibition of cell growth preincubated for 1 hr with human CYP3A4 expressing bactosomes measured after 96 hrs by MTT assay; format: functional, cell-based; in short: as §2
[9] = Drug metabolism in Wistar rat liver microsomes assessed as CYP-mediated metabolite M16 formation at 0.5 to 23.5 uM prewarmed for 5 mins followed by NADPH addition and measured after 30 mins by HPLC-fluorescence detector analysis; format: ADME; details: 35 min, dose 0.5-23.5 µM
Cytochrome P450 [10] = test: Drug metabolism in human liver microsomes assessed as CYP-mediated metabolite M16 formation at 0.5 to 23.5 uM prewarmed for 5 mins followed by NADPH addition and measured after 30 mins by HPLC-fluorescence detector analysis; format: ADME; details: 35 min, dose 0.5-23.5 µM
EJ [11] = test: Potentiation factor, ratio of IC50 for antiproliferative activity against human EJ138 cells preincubated for 1 hr with CYP null bactosomes to IC50 for antiproliferative activity against human EJ138 cells preincubated for 1 hr with human CYP1A1 expressing bactosomes; format: functional
In short: (§3)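 Potentiation factor = IC₅₀ in EJ138 given control (CYP null) bactosome extract ÷ IC₅₀ with the named CYP isoform extract. Extracts came from 1 h, 37 °C incubations of 50 μM compound with 20 pmol bactosomes plus 2 mM NADPH, 1 mM MgCl₂, Tris-HCl pH 7.4. Cells were exposed 96 h and read by MTT.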

EJ [12] = test: Potentiation factor, ratio of IC50 for antiproliferative activity against human EJ138 cells preincubated for 1 hr with CYP null bactosomes to IC50 for antiproliferative activity against human EJ138 cells preincubated for 1 hr with human CYP1A2 expressing bactosomes; format: functional; in short: as §3
EJ [13] = test: Potentiation factor, ratio of IC50 for antiproliferative activity against human EJ138 cells preincubated for 1 hr with CYP null bactosomes to IC50 for antiproliferative activity against human EJ138 cells preincubated for 1 hr with human CYP1B1 expressing bactosomes; format: functional; in short: as §3
EJ [14] = test: Potentiation factor, ratio of IC50 for antiproliferative activity against human EJ138 cells preincubated for 1 hr with CYP null bactosomes to IC50 for antiproliferative activity against human EJ138 cells preincubated for 1 hr with human CYP3A4 expressing bactosomes; format: functional; in short: as §3
Cytochrome P450 1A1 [15] = molecular target: T1, Cytochrome P450 1A1 (Homo sapiens, UniProt P04798); test: Drug metabolism assessed as human CYP1A1 expressed in bactosomes assessed as metabolite M2 with m/z 357.1 formation measured after 1 hr by LC-MS analysis; format: ADME; details: recombinant enzyme
T1 sequence (P04798 whole entry): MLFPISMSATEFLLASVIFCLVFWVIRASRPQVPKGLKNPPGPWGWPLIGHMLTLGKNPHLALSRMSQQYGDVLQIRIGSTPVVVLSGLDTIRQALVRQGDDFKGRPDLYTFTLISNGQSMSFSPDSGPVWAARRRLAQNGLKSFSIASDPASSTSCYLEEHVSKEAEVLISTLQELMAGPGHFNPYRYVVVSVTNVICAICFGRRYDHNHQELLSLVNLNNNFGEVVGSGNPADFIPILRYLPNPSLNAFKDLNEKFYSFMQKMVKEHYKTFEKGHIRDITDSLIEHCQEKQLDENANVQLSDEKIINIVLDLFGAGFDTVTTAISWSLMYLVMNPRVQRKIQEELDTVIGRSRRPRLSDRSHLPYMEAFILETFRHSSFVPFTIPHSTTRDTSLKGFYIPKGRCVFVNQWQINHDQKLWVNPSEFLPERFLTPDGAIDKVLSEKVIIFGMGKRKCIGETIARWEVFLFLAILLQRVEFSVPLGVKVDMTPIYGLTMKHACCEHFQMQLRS

Cytochrome P450 1A1 [16] = molecular target: T1, Cytochrome P450 1A1; test: Drug metabolism assessed as human CYP1A1 expressed in bactosomes assessed as metabolite M3 with m/z 339.1 formation measured after 1 hr by LC-MS analysis; format: ADME; details: recombinant enzyme
Cytochrome P450 1A1 [17] = molecular target: T1, Cytochrome P450 1A1; test: Drug metabolism assessed as human CYP1A1 expressed in bactosomes assessed as (3-(chloromethyl)-6-hydroxyindolin-1-yl)(5-methoxy-1H-indol-2-yl)methanone formation measured after 1 hr by LC-MS analysis; format: ADME; details: recombinant enzyme
Cytochrome P450 1A2 = molecular target: T2, Cytochrome P450 1A2 (Homo sapiens, UniProt P05177); test: Drug metabolism assessed as human CYP1A2 expressed in bactosomes assessed as (3-(chloromethyl)-6-hydroxyindolin-1-yl)(5-methoxy-1H-indol-2-yl)methanone formation measured after 1 hr by LC-MS analysis; format: ADME; details: recombinant enzyme
T2 sequence (P05177 whole entry): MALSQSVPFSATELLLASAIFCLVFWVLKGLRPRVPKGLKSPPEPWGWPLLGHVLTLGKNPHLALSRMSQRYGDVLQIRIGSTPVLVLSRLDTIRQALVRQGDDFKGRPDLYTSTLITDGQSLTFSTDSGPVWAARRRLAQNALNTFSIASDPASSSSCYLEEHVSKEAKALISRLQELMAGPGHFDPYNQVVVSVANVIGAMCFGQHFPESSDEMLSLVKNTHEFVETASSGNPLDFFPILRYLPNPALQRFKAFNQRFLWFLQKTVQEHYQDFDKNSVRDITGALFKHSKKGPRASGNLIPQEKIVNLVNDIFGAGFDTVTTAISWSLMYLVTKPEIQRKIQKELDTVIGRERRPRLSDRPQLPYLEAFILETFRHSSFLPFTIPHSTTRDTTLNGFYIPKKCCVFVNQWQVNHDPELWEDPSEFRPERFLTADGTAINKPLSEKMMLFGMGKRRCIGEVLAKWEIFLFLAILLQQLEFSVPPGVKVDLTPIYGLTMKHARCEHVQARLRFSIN

Cytochrome P450 1A1 [18] = molecular target: T1, Cytochrome P450 1A1; test: Drug metabolism assessed as recombinant human CYP1A1-mediated metabolite M2 with m/z 357.1 formation at 50 uM incubated for 1 hr in presence of reconstituted protein system by LC-MS analysis; format: ADME; details: recombinant enzyme
In short: (§4)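 Substrate (50 μM) incubated at 37 °C with human recombinant CYP1A1 in a reconstituted system: NADPH cytochrome P450 reductase, freshly prepared DLPC (240 μM), 100 mM potassium phosphate pH 7.4. Reaction was started with NADPH (1 mM final) and aliquots quenched into dichloromethane over 60 min. Metabolites were profiled by HPLC with photodiode array and ESI⁺ quadrupole MS.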

Cytochrome P450 1A1 [19] = molecular target: T1, Cytochrome P450 1A1; test: Drug metabolism assessed as recombinant human CYP1A1-mediated metabolite M3 with m/z 339.1 formation at 50 uM incubated for 1 hr in presence of reconstituted protein system by LC-MS analysis; format: ADME; details: recombinant enzyme; in short: as §4
Cytochrome P450 1A1 [20] = molecular target: T1, Cytochrome P450 1A1; test: Drug metabolism assessed as recombinant human CYP1A1-mediated metabolite M4 with m/z 327.1 formation at 50 uM incubated for 1 hr in presence of reconstituted protein system by LC-MS analysis; format: ADME; details: recombinant enzyme; in short: as §4
Cytochrome P450 1A1 [21] = molecular target: T1, Cytochrome P450 1A1; test: Drug metabolism assessed as recombinant human CYP1A1-mediated metabolite M5 with m/z 355.1 formation at 50 uM incubated for 1 hr in presence of reconstituted protein system by LC-MS analysis; format: ADME; details: recombinant enzyme; in short: as §4
Cytochrome P450 1A1 [22] = molecular target: T1, Cytochrome P450 1A1; test: Drug metabolism assessed as recombinant human CYP1A1-mediated metabolite M6 with m/z 373.1 formation at 50 uM incubated for 1 hr in presence of reconstituted protein system by LC-MS analysis; format: ADME; details: recombinant enzyme; in short: as §4
[23] = Drug metabolism in Wistar rat liver microsomes assessed as CYP-mediated metabolite M22 formation at 0.5 to 23.5 uM prewarmed for 5 mins followed by NADPH addition and measured after 30 mins by HPLC-fluorescence detector analysis; format: ADME; details: 35 min, dose 0.5-23.5 µM
[24] = Drug metabolism in Wistar rat liver microsomes assessed as CYP-mediated metabolite M23 formation at 0.5 to 23.5 uM prewarmed for 5 mins followed by NADPH addition and measured after 30 mins by HPLC-fluorescence detector analysis; format: ADME; details: 35 min, dose 0.5-23.5 µM
Cytochrome P450 [25] = test: Drug metabolism in human liver microsomes assessed as CYP-mediated metabolite M22 formation at 0.5 to 23.5 uM prewarmed for 5 mins followed by NADPH addition and measured after 30 mins by HPLC-fluorescence detector analysis; format: ADME; details: 35 min, dose 0.5-23.5 µM
Cytochrome P450 [26] = test: Drug metabolism in human liver microsomes assessed as CYP-mediated metabolite M23 formation at 0.5 to 23.5 uM prewarmed for 5 mins followed by NADPH addition and measured after 30 mins by HPLC-fluorescence detector analysis; format: ADME; details: 35 min, dose 0.5-23.5 µM
[27] = Selectivity ratio of IC50 for antiproliferative activity against wild type chinese hamster CHO cells deficit in CYPs to IC50 for antiproliferative activity against chinese hamster CHO cells transfected with CYP1A1 by MTT assay; format: functional, Cricetulus griseus
In short: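 CHO wild-type and CYP1A1-transfected CHO cells were grown in DMEM at 37 °C, 5% CO₂. Compounds from DMSO stocks were tested at 0.001–100 μM, final DMSO ≤0.1%, for 96 h, then MTT. Ratio = CHOwt IC₅₀ / CHO1A1 IC₅₀; IC₅₀ values are mean ± SD of at least three independent assays.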

Structure (SMILES): CC(C)(C)OC(=O)N1CC(CCl)c2ccc(O)cc21 (stereo not drawn)
- IC50 (EJ [1]): 8.1 µM
- IC50 (RT-112): 11.1 µM
- IC50 (CHO [2]): 7.3 µM
- IC50 (CHO [3]): 6.5 µM

Structure (SMILES): COc1ccc2[nH]c(C(=O)N3CC(CCl)c4ccccc43)cc2c1 (stereo not drawn)
- IC50 (EJ [1]): 15 µM
- IC50 (RT-112): 8.04 µM
- IC50 (CHO [2]): 11.4 µM
- IC50 (CHO [3]): 1.2 µM
- IC50 (EJ [4]): 17.2 µM
- IC50 (EJ [5]): 2500 nM
- IC50 (EJ [6]): 1900 nM
- IC50 (EJ [7]): 13.5 µM
- IC50 (EJ [8]): 19.8 µM
- Drug metabolism [9]: Metabolite_Detected
- Drug metabolism (Cytochrome P450 [10]): Metabolite_Detected
- Ratio IC50 (EJ [11]): 6.9
- Ratio IC50 (EJ [12]): 9.1
- Ratio IC50 (EJ [13]): 1.3
- Ratio IC50 (EJ [14]): 0.9
- Drug metabolism (Cytochrome P450 1A1 [15]): Metabolite_Detected
- Drug metabolism (Cytochrome P450 1A1 [16]): Metabolite_Detected
- Drug metabolism (Cytochrome P450 1A1 [17]): Metabolite_Notdetected
- Drug metabolism (Cytochrome P450 1A2): Metabolite_Notdetected
- Drug metabolism (Cytochrome P450 1A1 [18]): Metabolite_Detected
- Drug metabolism (Cytochrome P450 1A1 [19]): Metabolite_Detected
- Drug metabolism (Cytochrome P450 1A1 [20]): Metabolite_Detected
- Drug metabolism (Cytochrome P450 1A1 [21]): Metabolite_Detected
- Drug metabolism (Cytochrome P450 1A1 [22]): Metabolite_Detected
- Drug metabolism [23]: Metabolite_Detected
- Drug metabolism [24]: Metabolite_Detected
- Drug metabolism (Cytochrome P450 [25]): Metabolite_Detected
- Drug metabolism (Cytochrome P450 [26]): Metabolite_Detected
- Ratio IC50 [27]: 10
